Test results published in ChEMBL document CHEMBL1141375, “Synthesis and cell-based activity of a potent and selective protein tyrosine phosphatase 1B inhibitor prodrug” (J Med Chem, 2007).

Key:
Assay type in all cases: functional, cell-based
[1] = biological target: Insulin receptor (Homo sapiens) (UniProt P06213); assay: Increase in insulin-induced ERK phosphorylation in HepG2 cells after 20 mins at 20 nM
[2] = biological target: Insulin receptor (Homo sapiens) (UniProt P06213); assay: Increase in insulin-induced ERK phosphorylation in HepG2 cells after 60 mins at 20 nM
Summary of the method: (§1)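 Time course in subconfluent HepG2 cells. Preincubation with 20 nM prodrug for various periods (5, 20, 60 min), then 5 min with or without 100 nM insulin. Lysates resolved by SDS-PAGE, transferred to nitrocellulose and probed for phospho-IRβ and phospho-ERK1/2. Result expressed as increase in insulin-induced phosphorylation.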

[3] = biological target: Insulin receptor (Homo sapiens) (UniProt P06213); assay: Increase in insulin-induced IRbeta phosphorylation in HepG2 cells after 60 mins at 20 nM; summary of the method: as §1
[4] = biological target: Insulin receptor (Homo sapiens) (UniProt P06213); assay: Increase in insulin-induced IRbeta phosphorylation in human HepG2 cells after 1 hr at 100 nM
Summary of the method: (§2)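 HepG2 (MEM, 2 mM L-glutamine, 1 mM pyruvate, 10% FBS, 5% CO2) grown to 60-80% confluence, serum-starved 5 h, exposed 1 h to prodrug (0, 5, 20, 100 nM), then 100 nM insulin or none for 5 min. Lysates run on SDS-PAGE, blotted with anti-phospho-IRβ (pY1162/1163) and anti-phospho-ERK1/2, β-actin loading control; bands quantified densitometrically as fold over insulin-only.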

[5] = biological target: Insulin receptor (Homo sapiens) (UniProt P06213); assay: Increase in insulin-induced ERK phosphorylation in human HepG2 cells after 1 hr at 20 nM; summary of the method: as §2
[6] = biological target: Insulin receptor (Homo sapiens) (UniProt P06213); assay: Increase in insulin-induced ERK phosphorylation in human HepG2 cells after 1 hr at 100 nM; summary of the method: as §2
[7] = biological target: Insulin receptor (Homo sapiens) (UniProt P06213); assay: Increase in insulin-induced IRbeta phosphorylation in HepG2 cells after 20 mins at 20 nM; summary of the method: as §1
[8] = biological target: Insulin receptor (Homo sapiens) (UniProt P06213); assay: Increase in insulin-induced IRbeta phosphorylation in HepG2 cells after 5 mins at 20 nM; summary of the method: as §1
[9] = biological target: Insulin receptor (Homo sapiens) (UniProt P06213); assay: Increase in insulin-induced IRbeta phosphorylation in human HepG2 cells after 1 hr at 20 nM; summary of the method: as §2
[10] = biological target: Insulin receptor (Homo sapiens) (UniProt P06213); assay: Increase in insulin-induced IRbeta phosphorylation in HepG2 cells after 2 hrs at 20 nM

Sequence of Insulin receptor (Homo sapiens) (P06213 28-758 limits assumed): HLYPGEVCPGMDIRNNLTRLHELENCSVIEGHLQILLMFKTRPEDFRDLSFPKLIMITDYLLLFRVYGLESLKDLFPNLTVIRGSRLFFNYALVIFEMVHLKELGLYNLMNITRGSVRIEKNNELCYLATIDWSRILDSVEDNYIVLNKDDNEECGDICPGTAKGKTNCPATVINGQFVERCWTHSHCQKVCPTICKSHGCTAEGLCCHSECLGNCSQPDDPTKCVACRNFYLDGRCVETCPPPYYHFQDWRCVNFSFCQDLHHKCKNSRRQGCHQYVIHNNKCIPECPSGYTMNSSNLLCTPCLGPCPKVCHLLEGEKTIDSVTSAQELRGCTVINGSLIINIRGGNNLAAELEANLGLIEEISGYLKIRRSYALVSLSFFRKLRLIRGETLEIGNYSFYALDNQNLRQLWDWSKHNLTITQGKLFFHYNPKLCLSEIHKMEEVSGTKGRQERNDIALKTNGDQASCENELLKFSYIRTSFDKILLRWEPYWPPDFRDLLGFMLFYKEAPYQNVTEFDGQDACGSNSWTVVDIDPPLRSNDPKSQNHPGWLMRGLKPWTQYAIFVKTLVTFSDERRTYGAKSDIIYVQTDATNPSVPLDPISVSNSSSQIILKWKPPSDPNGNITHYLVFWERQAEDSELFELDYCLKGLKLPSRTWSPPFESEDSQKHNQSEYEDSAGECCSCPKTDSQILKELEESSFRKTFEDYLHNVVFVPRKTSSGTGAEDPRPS
Sequence of Insulin receptor (Homo sapiens) (P06213 763-1382 limits assumed): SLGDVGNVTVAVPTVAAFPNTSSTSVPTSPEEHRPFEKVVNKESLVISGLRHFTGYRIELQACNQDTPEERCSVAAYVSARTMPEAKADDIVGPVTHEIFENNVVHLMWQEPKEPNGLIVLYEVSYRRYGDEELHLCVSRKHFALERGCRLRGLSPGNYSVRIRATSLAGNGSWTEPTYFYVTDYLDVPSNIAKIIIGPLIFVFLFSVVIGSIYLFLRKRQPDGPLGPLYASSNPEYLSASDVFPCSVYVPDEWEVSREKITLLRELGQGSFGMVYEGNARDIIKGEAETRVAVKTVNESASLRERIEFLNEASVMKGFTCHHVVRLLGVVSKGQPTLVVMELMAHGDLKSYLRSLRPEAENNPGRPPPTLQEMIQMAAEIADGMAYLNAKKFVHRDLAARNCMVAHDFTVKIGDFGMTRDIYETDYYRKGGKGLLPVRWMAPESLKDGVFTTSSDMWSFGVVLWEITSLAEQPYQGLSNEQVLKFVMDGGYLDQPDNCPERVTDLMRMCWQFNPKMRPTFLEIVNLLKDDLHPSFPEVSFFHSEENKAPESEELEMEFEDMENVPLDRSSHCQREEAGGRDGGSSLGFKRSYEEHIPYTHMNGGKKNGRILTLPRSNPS

Activity [1]: 25%
Activity [2]: 50%
Activity [3]: 2
Activity [4]: 2.1
Activity [5]: 1.3
Activity [6]: 1.6
Activity [7]: 1.7
Activity [8]: 35%
Activity [9]: 1.9
Activity [10]: 2.1
SMILES: CN(CCCCCl)P(=O)(OCc1ccc([N+](=O)[O-])o1)C(F)(F)c1ccc(CC(=O)N[C@@H](CC(=O)O)C(=O)N[C@@H](Cc2ccc(C(F)(F)P(=O)(OCc3ccc([N+](=O)[O-])o3)N(C)CCCCCl)cc2)C(N)=O)cc1 (stereo not given in full)
